# “Also recorded” adds a separate entry of the source.
# Key:
# [1] = assay type: in vivo, NSG mice
# Procedure, shortened: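 Female NSG mice with subcutaneous CEM xenografts (from 50 mm3) given oral gavage at 10, 25 or 50 mg/kg in PEG-200:Transcutol:Labrasol:Tween-80 (5:3:1:1). One terminal plasma and tumor sample per mouse at 1, 3, 6, 9 and 24 h (n=5 per time point). Methanol extraction with internal standard, LC-MS/MS-MRM. Population model with gut depot, plasma and tumor compartments (ADVAN6, TRANS1), exponential inter-subject error and actual tumor volumes.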
# CEM tumor xenografts = experiment: Growth inhibition of CEM tumor xenografts, DI-87 with thymidine, PK-PD model; assay type: in vivo; conditions: for Tumor growth, single agent: agent given alone
# Procedure, shortened: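 NSG mice (8–12 weeks) carried subcutaneous CEM xenografts (2 × 10^6 cells, PBS/matrigel 50/50). Dosing began at 50 mm3: oral gavage QD or BID for 16–18 days (PEG-200:Transcutol:Labrasol:Tween-80, 5:3:1:1), plus thymidine 2 g/kg i.p. BID in saline. Controls: thymidine alone, compound plus saline, vehicle plus saline. Tumor size tracked (n=5). An Emax indirect-response PD model was linked to population PK tumor concentrations.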
# dCK = dCK (Homo sapiens, UniProt P27707); experiment: dCK activity in CEM tumors by [18F]CFA MicroPET/CT, PK-PD model; assay type: in vivo, NSG mice
# Procedure, shortened: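 Male NSG mice bearing subcutaneous CEM tumors (250 mm3) received a single oral dose (5, 10 or 25 mg/kg) in lipid/surfactant vehicle, one time point per mouse (N=4 per time point). Mice were anesthetized and given 740 kBq [18F]CFA i.v. 3 h before imaging. MicroPET/CT acquisition ran 10 min with MAP reconstruction, co-registered CT and manual 3D tumor regions of interest. Modelled tumor concentrations were linked to the effect compartment; linear, Emax and sigmoid Emax fits were compared.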
# [2] = molecular target: bovine serum albumin (BSA) (Bos taurus, UniProt P02769); experiment: Protein binding assessed by IC50 of dCK inhibitor in presence of BSA; assay type: in vitro ADME; conditions: 25 and 50 mg/mL BSA
# Procedure, shortened: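 IC50 was compared between the two BSA levels, with duplicate determinations (n=2) reported as mean±SD.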
# CEM cells = experiment: Cell proliferation assay: rescue of CEM cells from gemcitabine; assay type: cell-based, human; conditions: CEM cells treated with gemcitabine with and without DI-87
# Procedure, shortened: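 CEM cells plated at 1×10^3 cells/well, exposed to increasing gemcitabine concentrations (up to 10 μM) with or without 1 μM test compound for 72 hr. Viability read by CellTiter-Glo luminescence after 5 min at room temperature.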
# [3] = oral 10, 25, 50 mg/kg, plasma-tumor population PK model
# [4] = plasma-tumor population PK model
# [5] = sigmoid Emax indirect response model
# Chain of bovine serum albumin (BSA) (P02769 25-607): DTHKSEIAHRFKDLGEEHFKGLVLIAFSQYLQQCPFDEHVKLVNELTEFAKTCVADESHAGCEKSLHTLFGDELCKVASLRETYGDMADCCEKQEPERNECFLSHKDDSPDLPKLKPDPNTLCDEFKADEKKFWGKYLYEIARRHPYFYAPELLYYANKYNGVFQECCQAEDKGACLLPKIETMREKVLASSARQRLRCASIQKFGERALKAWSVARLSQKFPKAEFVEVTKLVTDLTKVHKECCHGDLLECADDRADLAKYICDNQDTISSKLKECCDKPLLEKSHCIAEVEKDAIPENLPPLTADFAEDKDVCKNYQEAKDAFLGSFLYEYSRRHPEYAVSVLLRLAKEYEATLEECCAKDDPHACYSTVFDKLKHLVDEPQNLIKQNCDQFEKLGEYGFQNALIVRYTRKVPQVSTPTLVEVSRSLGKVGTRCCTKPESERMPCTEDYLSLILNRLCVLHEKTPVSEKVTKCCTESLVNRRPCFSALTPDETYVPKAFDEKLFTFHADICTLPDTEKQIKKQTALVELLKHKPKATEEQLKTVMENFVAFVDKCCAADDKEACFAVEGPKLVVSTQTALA
# Chain of dCK (P27707 whole entry): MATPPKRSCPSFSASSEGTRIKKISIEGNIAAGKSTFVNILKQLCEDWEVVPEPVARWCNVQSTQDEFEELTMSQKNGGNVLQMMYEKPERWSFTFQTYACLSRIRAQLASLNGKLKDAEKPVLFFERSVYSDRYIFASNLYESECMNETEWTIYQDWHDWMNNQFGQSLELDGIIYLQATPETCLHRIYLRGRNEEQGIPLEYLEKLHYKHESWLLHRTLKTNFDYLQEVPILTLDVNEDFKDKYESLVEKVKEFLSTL
smiles,measurement,setting,value
"COc1ccc(-c2nc([C@@H](C)Sc3nc(N)cc(N)n3)c(C)s2)cc1OCCN1CCOCC1 [DI-87, (R)-2-((1-(2-(4-methoxy-3-(2-morpholinoethoxy)phenyl)-5-methylthiazol-4-yl)ethyl)thio)pyrimidine-4,6-diamine]",Half-life (plasma),[1]; 0.693/(CL/V),4.2 h
same,half-life,"[1]; female, NSG, mouse, plasma, oral, Half-life (plasma), 0.693/(CL/V)",4 h
same,KA (absorption constant),[1]; fixed to the estimate from the plasma PK model,0.66 (FIXED) hr
same,Time of peak tumor concentration,"[1]; oral 10, 25, 50 mg/kg, CEM tumor",3 to 9 h
same,CL,[1]; [3],7.67 mL/min/kg
same,V (plasma volume of distribution),[1]; [3],2.78 L/kg
same,Q (intercompartmental clearance plasma-tumor),[1]; [4],0.075 mL/min/kg
same,Scalar,[1]; [4],3.69
same,Tumor growth inhibition,"CEM tumor xenografts; DI-87 25 mg/kg BID oral with thymidine 2 g/kg i.p. BID, 25 mg/kg",Near complete growth inhibition; also recorded: maximal tumor growth inhibition
same,"Emax, Growth Inhibition PK-PD Model","CEM tumor xenografts; Emax indirect response model, DI-87 with i.p. thymidine",1.06
same,EC50,"CEM tumor xenografts; Mus musculus, ip, read-out: EC50, Growth Inhibition PK-PD Model",3.63 µg/mL
same,"Tumor growth, single agent",CEM tumor xenografts; data not shown,tumor growth curves similar to the control; also recorded: essentially no ability to inhibit growth
same,Tolerability as a single agent,"CEM tumor xenografts; single agent, higher doses, data not shown",well tolerated at higher doses
same,EC50,dCK,617 nM
same,"Gamma (Hill coefficient), DCK inhibition PK-PD model",dCK; [5],58.6
same,"Kin, DCK inhibition PK-PD model",dCK; [5],0.76
same,"Kout, DCK inhibition PK-PD model",dCK; [5],0.12
same,"Emax, DCK inhibition PK-PD model","dCK; sigmoid Emax indirect response model, linked to tumor concentrations",1.20
same,dCK inhibition (PET),dCK; single oral dose 5 mg/kg,minimal dCK inhibition with rapid recovery
same,dCK inhibition (PET),dCK; single oral dose 10 mg/kg,full inhibition with recovery initiating at the 12 hr time point
same,Earliest time of full dCK inhibition (PET),dCK; single oral dose 25 mg/kg,3 h
same,Time to full recovery of dCK enzyme activity (PET),dCK; single oral dose 25 mg/kg,≤ 36 h
same,Protein binding (IC50 in presence of BSA),[2],low protein binding; also recorded: retained its potency in the presence of albumin
same,Protein binding (IC50 in presence of BSA),[2]; listed as (R)-DI-87,comparatively lower than its predecessor
same,Prevention of gemcitabine cytotoxicity,CEM cells,fully prevented cytotoxicity following gemcitabine treatment
"Cc1cn([C@H]2C[C@H](O)[C@@H](CO)O2)c(=O)[nH]c1=O [thymidine, reference compound]","Tumor growth, single agent",CEM tumor xenografts; data not shown,tumor growth curves similar to the control
